Screening results as filed in PubChem.
Sampled rows, rich in hits. Any-hit rate of the full collection: about 1.8%.
PLK1 inh – human PLK1 kinase inhibitors, primary screen, biochemical, TR-FRET; Serine/threonine-protein kinase PLK1 (Homo sapiens), P53350; recombinant PLK1 kinase, TR-FRET peptide phosphorylation; inhibition, % at 10 µM; 97,000 compounds, 0.53% hits; AID 619, 2007;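 active = inhibition of 50% or more in the single-concentration screen; inactive = inhibition below 50%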
PLK1 PBD inh – Plk1 polo box domain binding inhibitors, primary screen, biochemical, fluorescence polarization | Serine/threonine-protein kinase PLK1 (Homo sapiens), P53350 | Plk1 PBD phosphopeptide binding | inhibition, %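 (tested at about 20 µM)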 | 97,000 compounds, 0.13% hits | AID 693, 2007; in the data active = inhibition above about 34%, passing the limit was not always enough
HIV Rev-RRE inh – HIV-1 Rev-RRE binding inhibitors, primary screen, biochemical, FRET, protein-RNA interaction; inhibition, % at 8 µM; Rev peptide-RRE RNA binding; 97,000 compounds, 0.79% hits;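 active = inhibition above the screen-wide mean plus 3 SD, cut at about 35% in these data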
Target sequence (P05866 whole entry, looked up): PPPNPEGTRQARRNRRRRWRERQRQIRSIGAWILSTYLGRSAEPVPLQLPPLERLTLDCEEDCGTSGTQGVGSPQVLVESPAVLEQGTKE
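Probe or stimulus: fluorescein-Rev peptide as binding partner; assay system: Cy5-tagged RRE RNA duplex with fluorescein-tagged Rev peptide; timing: 5 min compound–RNA preincubation, then 15 min with peptide, 25 °C; medium: HEPES pH 7.5 buffer with KCl, MgCl2, NaCl and EDTA; signal: fluorescein-to-Cy5 FRET, 480 nm excitation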
EphB4 ephrin blk – EphB4-ephrin-B2 interaction antagonists, primary screen, biochemical, TNYL-RAW peptide probe, fluorescence polarization | Ephrin type-B receptor 4 (Homo sapiens), P54760 | EphB4 LBD / TNYL-RAW-Alexa532 peptide | inhibition, % at 7 µM | 97,000 compounds, 0.15% hits;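 active = inhibition above the screen-wide mean inhibition plus 3 SD, cut at about 15% in these data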
LYP act – LYP phosphatase activators, primary screen, biochemical, DiFMUP fluorescence, 2 µM; 96,000 compounds, 0.11% hits; recombinant LYP; 0 = plate median, 100 = signal doubled; activation, % at 2 µM; Tyrosine-protein phosphatase non-receptor type 22 (Homo sapiens), Q9Y2R2;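 active = activation at 2 µM above a set limit, the mean plus 5 SD, cut at about 37% in these data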
LYP inh 2 – PTPN22 phosphatase inhibitors, primary screen, biochemical, DiFMUP fluorescence, 2 µM | Tyrosine-protein phosphatase non-receptor type 22 (Homo sapiens), Q9Y2R2 | recombinant LYP catalytic domain | inhibition, % at 2 µM | 96,000 compounds, 0.21% hits | AID 640, 2007;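 active = inhibition at 2 µM at or above a set limit, the screen mean plus 3 SD, cut at about 24% in these data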
Hits are given with their value; 0 = inactive; - = not tested or not shown; [ ] = dose if it differs, or a comment.

SMILES	PLK1 inh	PLK1 PBD inh	HIV Rev-RRE inh	EphB4 ephrin blk	LYP act	LYP inh 2
COc1cc(C)c(CNc2cccc(C)c2)cc1C	0	0	0	0	0	0
N#C/C(=C/c1ccc(N2CCOCC2)o1)c1ccc(Cl)cc1	0	0	113[fluorescence artefact?]	0	0	0
N#C/C(=C\c1ccc(N2CCOCC2)o1)c1nc2ccccc2[nH]1	0	0	136[fluorescence artefact?]	0	0	0
Cc1oc(=O)c(NC(=O)c2cccc(Cl)c2)cc1C(=O)c1ccccc1	0	0	0	0	0	0
N#C/C(=N\Nc1ccccc1Cl)C(=O)c1ccccc1	0	0	0	0	0	0
COc1ccc(-n2c(SC(CN3CCCCC3)CN3CCCC3=O)nc3ccccc3c2=O)cc1 (stereo not drawn)	0	0	0	0	0	0
Cc1cccc(N2CCN(C(=O)c3cc4c(=O)n(C)c5ccccc5c4n3C)CC2C)c1 (stereo not drawn)	0	0	0	0	0	0
COc1ccc(Sc2cc(C(F)(F)F)nc(-c3ccccn3)n2)cc1	0	0	0	0	0	0
COc1ccccc1COC(=O)Nc1c(C)nn(C)c1Cl	0	0	0	0	0	0
CN(C)c1ccc(/C=C/c2ccncc2)cc1	0	0	72	0	0	0
N#C/C(=C/c1ccc(N2CCCC2)c([N+](=O)[O-])c1)c1nc2ccccc2[nH]1	0	0	45	0	0	0
CCCn1nc(-c2ccccc2)c2nc3ccccc3nc21	0	0	94[fluorescence artefact?]	0	0	0
CC(C)N(CCNC(=O)c1cn(C)c2ccc(S(=O)(=O)N(C)C)cc2c1=O)Cc1ccccc1	59	0	0	0	-	-
COc1ccccc1CN1CC(C(=O)NCc2cccnc2)CC1=O (stereo not drawn)	0	0	0	0	0	0
Cc1ccc2c(CN3CCCc4ccccc43)cc(=O)oc2c1C	0	0	57	0	0	0
Cc1ccc(Cn2ncc3c(N4CCN(c5ccccc5C)CC4)ncnc32)cc1	0	0	0	0	0	0
Cc1cc(C(=O)CN2C(=O)NC(c3ccccc3)(c3ccccc3)C2=O)c(C)n1Cc1ccccc1	0	0	0	20	0	0
COC(=O)c1[nH]c2ccccc2c1NC(=O)CNC1CCCCC1	0	0	0	0	0	0
Clc1ccc(Cc2nn3c(Cn4nnc5ccccc54)nnc3s2)cc1	0	0	0	0	0	0
CC(=O)Nc1cccc(-c2csc(Nc3cc(C)ccn3)n2)c1	0	0	0	0	0	0
COc1ccc(N=CC2=C(Nc3ccc(OC)cc3)c3c(C)nn(-c4ccccn4)c3CC2)cc1	0	0	87[fluorescence artefact?]	25	0	0
CCOC(=O)C1CCN(c2ncnc3c2cnn3-c2ccccc2)CC1	0	0	0	0	0	0
CCN1C(=O)/C(=C/C=C2/SCCN2C)SC1=S	0	0	129[fluorescence artefact?]	0	0	0
O=S(=O)(Nc1ncn[nH]1)c1ccc(Cl)cc1	0	0	0	0	0	0
CC(=O)Nc1ccc(N2C(C(C)=O)=NN(c3ccc(Cl)cc3)C2c2sccc2C)cc1 (stereo not drawn)	0	0	0	17	0	0
SMILES	PLK1 inh	PLK1 PBD inh	HIV Rev-RRE inh	EphB4 ephrin blk	LYP act	LYP inh 2
Cn1c(SCC(=O)c2ccc3c(c2)OCCO3)nnc1C1CC1	61	0	0	0	0	0
O=C(Nc1ccc(F)cc1)N(Cc1ccco1)Cc1cc2cc3c(cc2[nH]c1=O)OCO3	0	0	37	0	0	0
CCn1c2ccc(Cl)cc2c2nc3ccccc3nc21	0	0	0	0	0	0
O=S(=O)(Nc1nc2ccccc2[nH]1)c1ccc(Cl)cc1	61	0	0	0	0	0
Cc1ccc(-c2cc(C(F)F)n3ncc(C(=O)N4CCN(c5cccc(C)c5C)CC4)c3n2)cc1	0	0	0	0	0	0
Cc1ccc(Cn2c(=N)c(C(=O)NCc3ccco3)cc3c(=O)n4ccccc4nc32)cc1	0	0	0	0	0	31
Cc1cccc(-c2nc(CS(=O)CC(=O)N3CCc4ccccc4C3)c(C)o2)c1 (stereo not drawn)	0	0	0	0	0	0
CN(C(=O)N1CCN(c2ccccn2)CC1)c1ccccc1	0	0	0	15	0	0
Cc1nn(-c2ccccc2)c(C)c1C(=O)OC/C(O)=C(\C#N)c1nc2ccccc2[nH]1	0	0	40	0	0	0
Cc1nc(-c2cccnc2)sc1C(=O)Nc1ccc(Cl)cc1	0	0	0	0	0	0
Clc1cccc(Oc2ncc(CN3CCOCC3)s2)c1	0	0	0	0	0	0
Cc1ccc(S(=O)(=O)N[C@H](C(=O)Oc2ccc3c(C(F)(F)F)cc(=O)oc3c2)c2ccccc2)cc1	0	0	58	0	0	0
CC(=O)C1=C(O)C=C(c2ccco2)CC1c1ccco1 (stereo not drawn)	0	0	0	0	0	0
O=C(NCc1ccco1)c1cccn2c(=O)c3cc4ccccc4cc3nc12	0	0	57	0	0	0
COc1ccc(OC)c(NC(=O)C(CC(=O)O)NCc2ccco2)c1 (stereo not drawn)	0	0	0	0	0	0
O=[N+]([O-])c1ccc(/C=N/Nc2nc(N3CCCCCC3)nc(N3CCCCCC3)n2)o1	0	0	46	0	0	0
O=C(NCc1ccccc1C(F)(F)F)C1CC(c2ccccc2[N+](=O)[O-])=NO1 (stereo not drawn)	0	0	0	0	0	0
Cc1cccc(-c2csc(N)c2C(=O)OC(C)C)c1	0	0	0	0	0	0
CN1CCc2nc(SCc3ccc(Cl)cc3)c(C#N)c(-c3cccs3)c2C1	0	0	40	0	0	0
O=C(O)c1ccccc1-c1ccccc1C(=O)NCc1ccco1	0	0	0	0	0	0
O=c1cc(O)c2c(=O)n(-c3ccccc3)c3ccccc3c2o1	0	0	45	0	0	0
Cc1ccnc(N/C=C(\C#N)c2nc(-c3cccc(Br)c3)cs2)c1	0	0	136[fluorescence artefact?]	0	0	0
CCCCCn1nc(-c2ccccc2)c2nc3ccccc3nc21	0	0	90[fluorescence artefact?]	0	0	0
Cc1ccc(-c2ccc(/C=C(\C#N)C(=O)Nc3cc(C)nn3-c3ccccc3)o2)cc1	0	0	103[fluorescence artefact?]	0	0	0
Cc1cc(=O)n(CC(C)C)c(O)c1C#N	0	0	0	17	0	0
CCN(CC)CCCN1C(=O)c2oc3ccccc3c(=O)c2C1c1cccs1 (stereo not drawn)	0	0	0	0	0	0
Cc1nc(N)sc1N=Nc1ccc(F)cc1	59	0	0	0	0	0
